Bioassay records (PubChem BioAssay)
Sampled rows, rich in hits. Any-hit rate of the full collection: about 2.5%.
FN deposit inh: inhibitors of fibronectin matrix deposition, primary screen, AH1F cells, Alexa488-fibronectin fluorescence, plate reader | AID 743247, 2014 | 0.086% of 350,000 active | AH1F fibroblasts, overnight | inhibition, % at 12.6 µM;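 active means mean inhibition across replicates of 30% or more, regardless of how many single replicates reach that level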;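 further: positive control wells lacked labelled fibronectin entirely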
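Schedule: 1 h cell adhesion before compound, then overnight fibronectin incubation; test system: AH1F fibroblast monolayer depositing Alexa488-labelled fibronectin into matrix; quantity: 10000 AH1F cells per well; probe or stimulus: fluorescent fibronectin at 24 nM final; signal: fluorescence, ex 485 nm, em 525 nm; evaluation: percent inhibition as loss of matrix-bound fibronectin fluorescence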
EWS-Fli inh: EWS/Fli-driven NR0B1 reporter inhibitors, primary screen, A673 cells, NR0B1 luciferase, luminescence, MLPCN library. 0.67% of 350,000 active. inhibition, % at 12.6 µM. viability-normalised. AID 651661, 2012;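 active means mean inhibition of at least 50% after viability correction, with every replicate also passing that limit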;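 further: firefly luciferase signal divided by Alamar Blue viability fluorescence both relative to DMSO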
N-glyco inh: increase of ERlucT glycosylation luciferase signal, primary screen, N-linked glycosylation inhibitor project, D54 ERlucT cells, luminescence, set 2; D54 ERlucT glycosylation luciferase reporter, 24 h; percent of 100 nM tunicamycin response; reporter increase, % at 12.5 µM; 0.23% of 360,000 active; AID 588692, 2011;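 active means mean luciferase reporter signal, scaled so untreated is 0 and the glycosylation-blocking control 100, at or above a set limit in every replicate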;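 further: luciferase carries N-glycosylation sites so blocking glycosylation raises the light; 0% = median of neutral control wells and 100% = median of 100 nM tunicamycin wells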
HIV Env fusion: inhibitors of HIV-1 Env-driven cell-cell fusion, primary screen, HeLa-JRFL effector, CEM21 target cells, luciferase; inhibition, % at 12.3 µM; 1.1% of 360,000 active; AID 651610, 2012;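 active means mean replicate inhibition score of at least 50 and every replicate individually at or above 50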;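 further: 0% = plate neutral controls and 100% = maraviroc near 300 nM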
MLL AF4-AF9 inh: inhibitors of AF4 peptide binding to AF9, primary screen, biochemical, AlphaScreen, biotin-AF4 peptide, FLAG-AF9, single point; Protein AF-9 (Homo sapiens), P42568; inhibition, % at 10 µM; 0.47% of 350,000 active;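 active means every replicate reaching a set inhibition limit, whatever the replicate mean, cut at about 25% in these data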;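 further: 0% = plate neutral control median and 100% = total signal loss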
Target sequence (P42568 whole entry, looked up): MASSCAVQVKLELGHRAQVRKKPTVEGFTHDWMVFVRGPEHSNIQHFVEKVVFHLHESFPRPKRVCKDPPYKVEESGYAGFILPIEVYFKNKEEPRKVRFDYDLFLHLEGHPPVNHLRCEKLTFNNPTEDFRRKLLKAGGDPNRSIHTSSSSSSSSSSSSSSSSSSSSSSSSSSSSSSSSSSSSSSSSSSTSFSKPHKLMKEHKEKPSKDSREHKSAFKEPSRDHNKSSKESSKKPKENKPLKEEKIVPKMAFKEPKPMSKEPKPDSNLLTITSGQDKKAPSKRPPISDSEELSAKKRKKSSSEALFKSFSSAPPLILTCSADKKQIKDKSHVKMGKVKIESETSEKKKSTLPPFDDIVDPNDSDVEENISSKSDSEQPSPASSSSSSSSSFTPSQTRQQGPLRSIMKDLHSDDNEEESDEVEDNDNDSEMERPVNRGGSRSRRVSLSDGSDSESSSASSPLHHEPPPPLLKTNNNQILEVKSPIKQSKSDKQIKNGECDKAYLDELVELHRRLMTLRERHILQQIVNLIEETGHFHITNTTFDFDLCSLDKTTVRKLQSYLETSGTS
PAX8 reporter: inhibitors of PAX8-driven TPO luciferase reporter, primary screen, RMG-I cells, single concentration; SteadyGlo, 24 h; inhibition, % at 12.6 µM; 1.2% of 360,000 active; AID 652154, 2013;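 active means mean replicate inhibition at least 60% with every replicate also reaching 60%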;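 further: luciferase light reporting Pax8 driven TPO promoter activity; plate controls were median of neutral control wells for no effect and mitoxantrone controls for full effect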
* marks the source's active call; other numbers are inactive results; ? = inconclusive; nt = not tested or not shown; [ ] = another dose, or the depositor's remark.

SMILES	FN deposit inh	EWS-Fli inh	N-glyco inh	HIV Env fusion	MLL AF4-AF9 inh	PAX8 reporter
COc1ccc2c3c(n(C)c2c1)[C@@H](CO)N(C(=O)Cc1ccccn1)CC31CCN(Cc2ccccn2)CC1	nt	-11	nt	nt	-3	-14
Fc1ccc(F)c(CN2[C@@H]3CNC[C@H]2C3c2ccc(-c3ccccc3)cc2)c1 (stereo partly drawn)	-5	6	nt	nt	3	nt
Cc1csc(N(C)C(=O)CSc2nnc(COc3cccc4ccccc34)o2)n1	-6	nt	2	105*	nt	nt
Cc1c(NC(=O)CC#N)c(=O)n(-c2ccccc2)n1C	nt	-15	nt	-14[16.7 µM]	-12	5
COc1ccc(S(=O)(=O)N(C)C[C@@H]2Oc3ccc(NC(=O)CCCN(C)C)cc3CC(=O)N([C@@H](C)CO)C[C@H]2C)cc1	4	0	nt	nt	2	-6
Cc1ccc(NC(=O)c2nc(S(=O)(=O)Cc3ccccc3)ncc2Cl)cc1	29	61*	-2	1	2	?
CCOC(=O)C1(CCOc2ccccc2)CCN(Cc2ccc(O)cc2)CC1	12	10	-3	6	2	-11
CCCNC(=O)C[C@H]1C[C@H]2c3cc(NC(=O)c4ccc5c(c4)OCO5)ccc3O[C@H]2[C@H](CO)O1	-9	-14	nt	nt	nt	-6
CC(C)Cc1nc2oc3c(Cl)ncnc3c2c2c1CCC2	nt	58*	1	nt	2	nt
Cc1cc(NC(=O)C(C)SCC(=O)Nc2cc(C(F)(F)F)ccc2N2CCCCC2)no1 (stereo not drawn)	-4	5	-2	74*	3	-18
CCN1CCN(S(=O)(=O)c2ccc(Cl)c(C(=O)N(C)C3CCCCC3)c2)CC1	3	-1	1	0	26*	4
C[C@H](CO)N1C[C@H](C)[C@@H](CN(C)C(=O)Nc2ccc(C(F)(F)F)cc2)OCCCC[C@H](C)Oc2ccc(NC(=O)c3ccccc3)cc2C1=O	nt	4	nt	61*[16.7 µM]	-10	1
COc1ccc(-c2ccc3c(c2)[C@H]2[C@H](CCN2C(=O)Cc2cccnc2)[C@H](CO)N3C)cc1	nt	6	nt	nt	14	86*
C[C@@H]1CN([C@@H](C)CO)S(=O)(=O)c2ccc(Br)cc2O[C@@H]1CN(C)Cc1ccccc1	nt	8	nt	?	7	2
COc1ccccc1C1=NOC(COc2ccc3c(C)cc(=O)oc3c2)C1 (stereo not drawn)	-18	53*	20	-355	0	16
CCNC(=O)c1cc2c(=O)n3cccc(C)c3nc2n(CCc2ccccc2)c1=N	nt	nt	46*	nt	nt	nt
COc1ccc(C(=O)N/N=C(\C)c2ccccn2)cc1OC	nt	nt	-19	5	-1	70*
O=C(c1cccnc1)N1CC2(C1)[C@@H](c1ccccc1)[C@@H](CO)N2CC1CC1	nt	6	nt	nt	-1	3
COCC(=O)N1CC[C@@H]2[C@H](CO)Nc3ccc(-c4ccc(C#N)cc4)cc3[C@@H]21	12	-1	nt	nt	nt	-1
COc1ccc(NC(=O)Nc2ccc3c(c2)C(=O)N([C@@H](C)CO)C[C@@H](C)[C@@H](CN(C)CC2CC2)OCCCC[C@@H](C)O3)cc1	-3	nt	nt	1[16.7 µM]	26*	3
Cc1cc(C)c(C(=O)/C=C/c2cccc3ccccc23)c(=O)[nH]1	22	21	-8	11	6	99*
O=C(CC1Nc2ccccc2NC1=O)Nc1ccc2c(c1)OCO2 (stereo not drawn)	34*	-31	10	-29	1	-67
COc1ccc(S(=O)(=O)/N=C2/NC(=O)/C(=C/c3ccco3)S2)cc1	6	-8	1	nt	-5	70*
O=C(C[C@H]1C[C@@H]2c3cc(NC(=O)Nc4ccc(F)cc4)ccc3O[C@@H]2[C@H](CO)O1)NC1CCCCC1	-9	1	nt	-7[16.7 µM]	nt	3
COc1ccc(NC(=O)Nc2ccc3c(c2)C(=O)N([C@H](C)CO)C[C@@H](C)[C@H](CN(C)Cc2ccc(C(F)(F)F)cc2)O3)cc1	nt	2	nt	11[16.7 µM]	4	12
SMILES	FN deposit inh	EWS-Fli inh	N-glyco inh	HIV Env fusion	MLL AF4-AF9 inh	PAX8 reporter
CCc1nc2ccccc2c(C(=O)OCC(=O)Nc2cccc(S(=O)(=O)N3CCOCC3)c2)c1C	nt	nt	1	100*	nt	nt
Cc1nnc(NC(=O)c2nc(S(=O)(=O)Cc3ccccc3)ncc2Cl)s1	7	58*	4	-139	-4	6
Cc1ccc(S(=O)(=O)Nc2ccc3c(c2)C(=O)N([C@@H](C)CO)C[C@@H](C)[C@H](CN(C)S(=O)(=O)c2ccc(Cl)cc2)O3)cc1	nt	4	nt	nt	-4	-23
COC(=O)c1ccccc1NC(=S)N(Cc1ccc2c(c1)OCO2)Cc1cc2ccc(OC)cc2[nH]c1=O	nt	88*	-2	-19	0	-21
CCNCc1ccccc1OCc1ccccc1	-13	-3	1	2	-1	-1
C[C@@H]1CN([C@@H](C)CO)C(=O)c2cc(NC(=O)Nc3ccc(F)cc3)ccc2O[C@@H](C)CCCCO[C@@H]1CN(C)C(=O)NC1CCCCC1	7	-16	nt	-11[16.7 µM]	2	24
O=C(CSC(=S)N1CCCCC1)c1ccccc1	nt	64*	-19	10	0	-41
COc1ccccc1CNc1ncnc2cc(Cl)ccc12	-1	19	0	12	-3	40
CS(=O)(=O)c1ccc(C(=O)OCC(=O)NC23CC4CC(CC(C4)C2)C3)cc1[N+](=O)[O-]	-9	nt	3	-22	2	53
C[C@H](O)C#Cc1ccc2c(c1)O[C@H](CN(C)Cc1ccc(-c3ccccc3)cc1)[C@@H](C)CN([C@H](C)CO)S2(=O)=O	nt	49	nt	nt	0	80*
CCCCCCSc1ccc([C@@H]2[C@H]3C(=O)N(C)C(=O)[C@H]3[C@]3(C(=O)OC)CCCCN23)cc1OC	31*	6	-6	2	-4	8
O=[N+]([O-])c1cccc(COc2cccc(CN3CCCC3)c2)c1	-3	-19	2	60*	0	-21
O=C(O)c1cccc2c1C(=O)c1ccccc1-2	12	-8	-1	30	1	-3
COc1ccc(-c2onc3ccc(Br)cc23)cc1	0	nt	-3	nt	nt	-15
C/C(=N\NC(=O)c1cc(-c2cccs2)nc2ccccc12)c1ccccn1	11	-3	-14	-30	1	79*
CO[C@@H](CN(C)C(=O)C1CCOCC1)[C@H](C)CN(C(=O)Nc1ccc(F)cc1)[C@H](C)CO	-9	-17	nt	nt	0	nt
